In ChEMBL document CHEMBL1152131, “Tetrahydro-4-quinolinamines identified as novel P2Y(1) receptor antagonists” (Bioorg Med Chem Lett, 2008):
pIC50, pKi: −log10 of the molar value.

Assays:
P2Y purinoceptor 1 [1] = biological target: T1, P2Y purinoceptor 1 (Homo sapiens, UniProt P47900); assay: Antagonist activity at human P2Y1 receptor in HEK293 cells assessed as intracellular calcium level by FLIPR; format: functional, cell-based
P2Y purinoceptor 1 [2] = biological target: T1, P2Y purinoceptor 1; assay: Displacement of [33P]2-Mes-ADP from human recombinant P2Y1 receptor expressed in human U20S cells; format: cell-based, U2OS
Method in brief: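 Membranes from BacMam-transduced U2OS cells expressing human P2Y1, [33P]-2-MeS-ADP radioligand, 0.5 mg WGA-SPA beads. Buffer: 15 mM Hepes, 145 mM NaCl, 0.1 mM MgCl2, 5 mM EDTA, 5 mM KCl. Test compound at various concentrations or DMSO vehicle. Incubated 1 h at room temperature to completion, centrifuged at 2000g, then counted.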

Platelet = assay: Inhibition of ADP-induced human platelet aggregation; format: functional, cell-based
Method in brief: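 Washed human platelets preincubated with compound for 5 min, then challenged with 10 µM ADP; aggregation followed by light transmittance aggregometry; IC50 reported.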

T1 sequence (P47900 whole entry): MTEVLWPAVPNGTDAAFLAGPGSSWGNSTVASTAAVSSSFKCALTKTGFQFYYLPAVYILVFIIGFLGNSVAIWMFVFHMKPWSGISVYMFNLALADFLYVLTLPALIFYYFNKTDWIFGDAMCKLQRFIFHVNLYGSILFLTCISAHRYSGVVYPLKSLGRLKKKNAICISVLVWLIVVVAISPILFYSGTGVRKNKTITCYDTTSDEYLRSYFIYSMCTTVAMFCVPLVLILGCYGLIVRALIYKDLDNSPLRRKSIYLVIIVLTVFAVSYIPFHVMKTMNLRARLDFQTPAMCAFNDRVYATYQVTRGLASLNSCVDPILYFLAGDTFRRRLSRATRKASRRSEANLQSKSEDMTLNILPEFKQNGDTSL

For `CC[C@@H]1[C@@H](C)[C@H](Nc2ccccc2)c2ccccc2N1C(=O)Nc1cc(Cl)cc(Cl)c1` (stereo in doubt; 16), the pIC50 (P2Y purinoceptor 1 [1]; hek293) was 6.22, the pKi (P2Y purinoceptor 1 [2]; u2os) was 7.15 and the pIC50 (Platelet) was 6.30.
With `CC[C@@H]1[C@@H](C)[C@H](Nc2ccccc2)c2ccccc2N1C(=O)c1ccc(OC)cc1` the pIC50 (P2Y purinoceptor 1 [1]) was 6.10 and the pKi (P2Y purinoceptor 1 [2]) was 6.40.
With `CC[C@@H]1[C@@H](C)[C@H](Nc2ccccc2)c2ccccc2N1C(=O)Nc1cccc(OC)c1` the pIC50 (P2Y purinoceptor 1 [1]) was 5.80 and the pKi (P2Y purinoceptor 1 [2]) was 6.30.
`CC[C@@H]1[C@@H](C)[C@H](Nc2ccccc2)c2ccccc2N1C(=O)Nc1ccc(OC)cc1` was tested, and the pIC50 (P2Y purinoceptor 1 [1]) was 5.22.
In the case of `CC[C@@H]1[C@@H](C)[C@H](Nc2ccccc2)c2ccccc2N1C(=O)c1ccc(Cl)cc1`, the pIC50 (P2Y purinoceptor 1 [1]) was 5.89 and the pKi (P2Y purinoceptor 1 [2]) was 6.40.
In the case of `COc1ccc(C(=O)N2CC[C@H](Nc3ccccc3)c3ccccc32)cc1`, the pIC50 (P2Y purinoceptor 1 [1]) was under 4.60.
With `CC[C@@H]1[C@@H](C)[C@H](Nc2ccccc2)c2ccccc2N1C(=O)c1ccc(Br)cc1` the pIC50 (P2Y purinoceptor 1 [1]) was 6.10 and the pKi (P2Y purinoceptor 1 [2]) was 7.00.
For `CC[C@H]1[C@H](C)[C@@H](Nc2ccccc2)c2ccccc2N1C(=O)Nc1cc(Cl)cc(Cl)c1`, the pIC50 (P2Y purinoceptor 1 [1]) was under 4.60.
Molecule `CC[C@@H]1[C@@H](C)[C@H](Nc2ccccc2)c2ccccc2N1C(=O)Nc1cc(Cl)cc(Cl)c1` (stereo in doubt; 6i) has a pIC50 (P2Y purinoceptor 1 [1]) of 6.22 and a pKi (P2Y purinoceptor 1 [2]) of 7.15.
With `CC[C@@H]1C[C@H](Nc2ccccc2)c2ccccc2N1C(=O)c1ccc(OC)cc1` the pIC50 (P2Y purinoceptor 1 [1]) was 5.49 and the pKi (P2Y purinoceptor 1 [2]) was 6.10.
Work on `CC[C@@H]1[C@@H](C)[C@H](Nc2ccccc2)c2ccccc2N1C(=O)Nc1ccccc1` yielded a pIC50 (P2Y purinoceptor 1 [1]) of 5.80 and a pKi (P2Y purinoceptor 1 [2]) of 6.40.
`CC[C@@H]1[C@@H](C)[C@H](Nc2ccccc2)c2ccccc2N1C(=O)c1cccc(OC(F)(F)F)c1` showed a pIC50 (P2Y purinoceptor 1 [1]) of under 4.60.
In the case of `CC[C@@H]1C[C@@H](Nc2ccccc2)c2ccccc2N1C(=O)c1ccc(OC)cc1`, the pIC50 (P2Y purinoceptor 1 [1]) was under 4.60.
With `CC[C@@H]1[C@@H](C)[C@H](Nc2ccccc2)c2ccccc2N1C(=O)Nc1ccc(Cl)cc1` the pIC50 (P2Y purinoceptor 1 [1]) was 5.70 and the pKi (P2Y purinoceptor 1 [2]) was 6.52.
`CC[C@@H]1[C@@H](C)[C@H](Nc2ccccc2)c2ccccc2N1C(=O)Nc1cccc(Br)c1` gave a pIC50 (P2Y purinoceptor 1 [1]) of 6.00 and a pKi (P2Y purinoceptor 1 [2]) of 7.00.
For `CC[C@@H]1[C@@H](C)[C@H](N(C)c2ccccc2)c2ccccc2N1C(=O)c1ccc(OC)cc1`, the pIC50 (P2Y purinoceptor 1 [1]) was under 4.60.
Work on `CC[C@@H]1[C@@H](C)[C@H](Nc2ccccc2)c2ccccc2N1C(=O)c1ccccc1` yielded a pIC50 (P2Y purinoceptor 1 [1]) of 4.60.
Work on `CC[C@@H]1[C@@H](C)[C@H](Nc2ccccc2)c2ccccc2N1C(=O)Nc1ccccc1Cl` yielded a pIC50 (P2Y purinoceptor 1 [1]) of under 4.60.
For `CC[C@@H]1[C@@H](C)[C@H](Nc2ccccc2)c2ccccc2N1C(=O)c1ccc(OC(F)(F)F)cc1`, the pIC50 (P2Y purinoceptor 1 [1]) was 6.00 and the pKi (P2Y purinoceptor 1 [2]) was 7.00.
`CC[C@@H]1[C@@H](C)[C@H](Nc2ccccc2)c2ccccc2N1C(=O)Nc1cccc(Cl)c1` showed a pIC50 (P2Y purinoceptor 1 [1]) of 6.00 and a pKi (P2Y purinoceptor 1 [2]) of 6.52.
`COc1ccc(C(=O)N2C[C@@H](C)[C@H](Nc3ccccc3)c3ccccc32)cc1` gave a pIC50 (P2Y purinoceptor 1 [1]) of 5.00.
With `CC[C@@H]1[C@@H](C)[C@H](Nc2ccccc2)c2ccccc2N1C(=O)Nc1cc(OC)cc(OC)c1` the pIC50 (P2Y purinoceptor 1 [1]) was 6.10 and the pKi (P2Y purinoceptor 1 [2]) was 6.70.
`CC[C@@H]1[C@@H](C)[C@H](Nc2ccccc2)c2ccccc2N1C(=O)c1ccc([N+](=O)[O-])cc1` was tested, and the pIC50 (P2Y purinoceptor 1 [1]) was 5.80 and the pKi (P2Y purinoceptor 1 [2]) was 6.30.
